Results from ChEMBL document CHEMBL1128484, “Cardioselective ammonium, phosphonium, and sulfonium analogues of alpha-tocopherol and ascorbic acid that inhibit in vitro and ex vivo lipid peroxidation and scavenge superoxide radicals” (J Med Chem, 1995).

Legend:
[1] = (§1) The reaction rate constant(K) by measuring competition with nitroblue tetrazolium of the superoxide radicals formed by xanthine oxidase/xanthine; type: functional
[2] = organism: Rattus norvegicus; assay: The IC50 value was measured for inhibition of lipid autoxidation in rat brain homogenate.; type: functional
How it was run: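 Rat brain homogenate left to autoxidize with test compound present. The read-out is formation of thiobarbituric acid-reactive substances (TBARS). IC50 is the concentration that inhibits TBARS formation by 50%. Values are single or duplicate determinations, or means ± SD.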

[3] = as §1; type: ADME
[4] = The reaction rate constant (K) by measuring competition with nitroblue tetrazolium of the superoxide radicals formed by xanthine oxidase/xanthine; type: ADME
[5] = organism: Mus musculus; assay: The ex vivo ID50 value was measured for lipid inhibition of autoxidation in mouse heart homogenate; type: functional; conditions: read-out: ID50 (the source's name)
How it was run: (§2)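 Groups of five CD1 mice were dosed subcutaneously, and hearts were excised 1 h later. Frozen hearts were homogenized, diluted in potassium phosphate buffer and incubated at 37 °C for 2 h. The reaction was stopped on ice with HClO4 and centrifuged. The supernatant was heated with thiobarbituric acid at 100 °C for 15 min. TBARS were extracted into n-butanol and read by fluorescence (ex 515 nm, em 553 nm) against a malondialdehyde dimethylacetal standard. ID50 was taken from semilog plots of log dose versus percent of vehicle control, using at least four doses.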

[6] = organism: Mus musculus; assay: The in vitro IC50 value was measured for lipid inhibition of autoxidation in mouse heart homogenate; type: functional
How it was run: (§3)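 Heart homogenate from untreated mice, diluted in potassium phosphate buffer. Test compound was added at several concentrations before 2 h incubation at 37 °C. The reaction was stopped on ice with HClO4, then heated with thiobarbituric acid at 100 °C for 15 min. TBARS were extracted into n-butanol and read by fluorescence (ex 515 nm, em 553 nm) against a malondialdehyde dimethylacetal standard. IC50 is 50% inhibition of TBARS formation.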

[7] = test system: Mus musculus; assay: The ex vivo ID50 value was measured for inhibition of lipid autoxidation in mouse heart homogenate 1 hr after subcutaneous administration.; type: functional; conditions: sc, read-out: ID50 (the source's name); how it was run: as §2
[8] = organism: Mus musculus; assay: The in vitro IC50 value was measured for inhibition of lipid autoxidation in mouse heart homogenate; type: functional; how it was run: as §3
[9] = organism: Mus musculus; assay: The ex vivo ID50 value was measured for inhibition of lipid autoxidation in mouse heart homogenate; type: functional; conditions: read-out: ID50 (the source's name); how it was run: as §2

In the case of `O=C1O[C@H]([C@@H](O)CO)C(O)=C1O`, the K [1] is reported as 350000 M⁻¹ s⁻¹.
`Cc1c(C)c2c(c(C)c1O)CC[C@@](C)(CCC[C@H](C)CCC[C@H](C)CCCC(C)C)O2` [alpha-TOCHOPHEROL] showed an IC50 ([2]; Rattus norvegicus, Brain) of 14 µM.
`Cc1c(C)c2c(c(C)c1O)CC[C@](C)(CC[S+](C)C)O2` showed an IC50 ([2]; Rattus norvegicus, Brain) of 2 µM.
`Cc1c(C)c2c(c(C)c1O)CCC(C)(C(=O)[N-][N+](C)(C)C)O2` (centres undefined) gave an IC50 ([2]; Rattus norvegicus, Brain) of 14 µM.
In the case of `Cc1c(C)c2c(c(C)c1O)CCC(C)(CC(=O)[N-][N+](C)(C)C)O2` (centres undefined), the K [3] is reported as 28000 M⁻¹ s⁻¹ and the IC50 ([2]; Rattus norvegicus, Brain) is reported as 6 µM.
`Cc1c(C)c2c(c(C)c1O)CC[C@](C)(CC(=O)O)O2` showed an IC50 ([2]; Rattus norvegicus, Brain) of 14 µM.
Work on `Cc1c(C)c2c(c(C)c1O)CC[C@](C)(CC(=O)[N-][N+](C)(C)C)O2` yielded an IC50 ([2]; Rattus norvegicus, Brain) of 8 µM.
`CCCCCCCCCCCCCCCCCCOC1=C([O-])C(C(O)C[N+](C)(C)C)OC1=O` (centres undefined) showed an IC50 ([2]; Rattus norvegicus, Brain) of over 20 µM.
For `Cc1c(C)c2c(c(C)c1O)CCC(C)(C(=O)O)O2` (centres undefined) [TROLOX], the K [4] was 20000 M⁻¹ s⁻¹ and the IC50 [2] was 14 µM.
Work on `Cc1c(C)c2c(c(C)c1O)CC[C@@](C)(CC[N+](C)(C)C)O2.Cc1ccc(S(=O)(=O)[O-])cc1` yielded a K [4] of 21000 M⁻¹ s⁻¹ and an IC50 ([2]; Rattus norvegicus, Brain) of 2.3 µM.
For `Cc1c(C)c2c(c(C)c1O)CC[C@](C)(CCN(C)C)O2`, the IC50 ([2]; Rattus norvegicus, Brain) was 1 µM.
`CSCCC1(C)CCc2c(C)c(O)c(C)c(C)c2O1` (centres undefined) showed an ED50 [5] of over 150 µmol/kg, a K [4] of 800 M⁻¹ s⁻¹ and an IC50 [6] of 18 µM. For the same compound, the IC50 ([2]; Rattus norvegicus, Brain) was 3 µM.
`CCCCCCCCCCCCCCCCCCOC1=C(O)[C@@H](C(O)CO)OC1=O` (some centres undefined) showed a K [3] of 21000 M⁻¹ s⁻¹ and an IC50 ([2]; Rattus norvegicus, Brain) of 6 µM.
`Cc1c(C)c2c(c(C)c1O)CCC(C)(CC[N+](C)(C)C)O2.Cc1ccc(S(=O)(=O)[O-])cc1` (centres undefined) showed an ED50 [7] of 11 µmol/kg, a K [4] of 24000 M⁻¹ s⁻¹ and an IC50 [8] of 19 µM. It also gave an IC50 ([2]; Rattus norvegicus, Brain) of 2.6 µM.
`CC[P+](CC)(CC)CCC1(C)CCc2c(C)c(O)c(C)c(C)c2O1.[Br-]` (centres undefined) gave an ED50 [5] of 7 µmol/kg, a K [3] of 22000 M⁻¹ s⁻¹ and an IC50 [8] of 10 µM. The IC50 ([2]; Rattus norvegicus, Brain) was 2 µM.
Compound `Cc1c(C)c2c(c(C)c1O)CC[C@](C)(CC[P+](C)(C)C)O2` has an IC50 ([2]; Rattus norvegicus, Brain) of 2 µM.
For `Cc1c(C)c2c(c(C)c1O)CC[C@@](C)(CC(=O)O)O2`, the IC50 ([2]; Rattus norvegicus, Brain) was 17 µM.
For `Cc1c(C)c2c(c(C)c1O)CC[C@](C)(CC[N+](C)(C)C)O2.Cc1ccc(S(=O)(=O)[O-])cc1`, the K [4] was 18000 M⁻¹ s⁻¹ and the IC50 ([2]; Rattus norvegicus, Brain) was 2.2 µM.
`Cc1c(C)c2c(c(C)c1O)CCC(C)(CC[S+](C)C)O2.Cc1ccc(S(=O)(=O)[O-])cc1` (centres undefined) showed an ED50 [5] of 6 µmol/kg, a K [3] of 21000 M⁻¹ s⁻¹ and an IC50 [8] of 7 µM. The IC50 ([2]; Rattus norvegicus, Brain) was 2 µM.
`Cc1c(C)c2c(c(C)c1O)CC[C@@](C)(CC[P+](C)(C)C)O2` showed an IC50 ([2]; Rattus norvegicus, Brain) of 2 µM.
With `Cc1c(C)c2c(c(C)c1O)CCC(C)(CC[P+](C)(C)C)O2.[Br-]` (centres undefined) the ED50 [5] was 8 µmol/kg, the K [3] was 24000 M⁻¹ s⁻¹ and the IC50 [8] was 10 µM. The IC50 ([2]; Rattus norvegicus, Brain) was 2 µM.
In the case of `C[N+](C)(C)CC(O)C1OC(=O)C(O)=C1[O-]` (centres undefined), the K [4] is reported as 600000 M⁻¹ s⁻¹ and the IC50 ([2]; Rattus norvegicus, Brain) is reported as over 200 µM.
With `Cc1c(C)c2c(c(C)c1O)CC[C@@](C)(CCN(C)C)O2` the IC50 ([2]; Rattus norvegicus, Brain) was 1 µM.
Compound `Cc1c(C)c2c(c(C)c1O)CC[C@@](C)(CC(=O)[N-][N+](C)(C)C)O2` has an IC50 ([2]; Rattus norvegicus, Brain) of 9 µM.
`Cc1c(C)c2c(c(C)c1O)CCC(C)(CCN(C)C)O2` (centres undefined) showed an ED50 [9] of over 150 µmol/kg, a K [4] of 27000 M⁻¹ s⁻¹ and an IC50 [8] of 19 µM.
Work on `Cc1c(C)c2c(c(C)c1O)CC[C@@](C)(CC[S+](C)C)O2` yielded an IC50 ([2]; Rattus norvegicus, Brain) of 2 µM.
